Values after ≈ are worked out from the molar mass of the structure shown.
Experiments:
Assay type in all cases: functional
Acinetobacter baumannii = experiment: Antimicrobial activity against Acinetobacter baumannii after 24 hrs by broth microdilution method
Procedure, shortened: (§1)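 MICs determined by two-fold broth microdilution following CLSI guidelines (M100-S22), with compound concentrations of […] in the well. Every well except the blank was inoculated with the test bacterium and incubated at 37 °C for 24 h. MIC was taken as the lowest concentration with no visible growth.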

Escherichia coli = experiment: Antimicrobial activity against Escherichia coli after 24 hrs by broth microdilution method; procedure, shortened: as §1
[1] = system: Stenotrophomonas maltophilia; experiment: Antimicrobial activity against Stenotrophomonas maltophilia after 24 hrs by broth microdilution method; procedure, shortened: as §1
Candida albicans = experiment: Antimicrobial activity against Candida albicans after 24 hrs by broth microdilution method
Staphylococcus aureus = experiment: Antimicrobial activity against Staphylococcus aureus after 24 hrs by broth microdilution method; procedure, shortened: as §1
Bacillus subtilis = experiment: Antimicrobial activity against Bacillus subtilis after 24 hrs by broth microdilution method; procedure, shortened: as §1

Row | SMILES | MIC (Acinetobacter baumannii) | MIC (Escherichia coli) | MIC [1] | MIC (Candida albicans) | MIC (Staphylococcus aureus) | MIC (Bacillus subtilis)
1 | Fc1ccc(Nc2nn3c(-c4ccccc4)nnc3c3ccccc23)cc1 | > 128 µg/mL | > 128 µg/mL | > 128 µg/mL | > 128 µg/mL | 16 µg/mL (≈ 45 µM) | > 128 µg/mL
2 | Cc1ccc(Nc2nn3c(-c4ccccc4)nnc3c3ccccc23)cc1 | > 128 µg/mL | > 128 µg/mL | > 128 µg/mL | > 128 µg/mL | 32 µg/mL (≈ 91.1 µM) | > 128 µg/mL
3 | c1ccc(-c2nnc3c4ccccc4c(N4CCNCC4)nn23)cc1 | 64 µg/mL (≈ 194 µM) | 128 µg/mL (≈ 387 µM) | 32 µg/mL (≈ 96.9 µM) | 32 µg/mL (≈ 96.9 µM) | 32 µg/mL (≈ 96.9 µM) | 64 µg/mL (≈ 194 µM)
4 | Fc1ccc(Nc2nn3cnnc3c3ccccc23)cc1 | > 128 µg/mL | > 128 µg/mL | > 128 µg/mL | > 128 µg/mL | 64 µg/mL (≈ 229 µM) | > 128 µg/mL
5 | Clc1ccc(Nc2nn3cnnc3c3ccccc23)cc1 | > 128 µg/mL | > 128 µg/mL | > 128 µg/mL | > 128 µg/mL | 32 µg/mL (≈ 108 µM) | > 128 µg/mL
6 | COc1ccc(Nc2nn3cnnc3c3ccccc23)cc1 | > 128 µg/mL | > 128 µg/mL | > 128 µg/mL | > 128 µg/mL | 128 µg/mL (≈ 439 µM) | > 128 µg/mL
7 | Cc1ccc(Nc2nn3cnnc3c3ccccc23)cc1 | > 128 µg/mL | > 128 µg/mL | > 128 µg/mL | > 128 µg/mL | 32 µg/mL (≈ 116 µM) | > 128 µg/mL
8 | c1ccc2c(c1)c(N1CCNCC1)nn1cnnc21 | > 128 µg/mL | > 128 µg/mL | > 128 µg/mL | > 128 µg/mL | > 128 µg/mL | > 128 µg/mL
9 | COc1ccc(Nc2nn3c(C)nnc3c3ccccc23)cc1 | > 128 µg/mL | > 128 µg/mL | > 128 µg/mL | > 128 µg/mL | 16 µg/mL (≈ 52.4 µM) | > 128 µg/mL
10 | Cc1ccc(Nc2nn3c(C)nnc3c3ccccc23)cc1 | > 128 µg/mL | > 128 µg/mL | > 128 µg/mL | > 128 µg/mL | 64 µg/mL (≈ 221 µM) | > 128 µg/mL
11 | Cc1nnc2c3ccccc3c(Nc3ccccc3Cl)nn12 | > 128 µg/mL | > 128 µg/mL | > 128 µg/mL | > 128 µg/mL | 32 µg/mL (≈ 103 µM) | > 128 µg/mL
12 | Cc1nnc2c3ccccc3c(N3CC(C)CC(C)C3)nn12 (stereo not drawn) | > 128 µg/mL | > 128 µg/mL | > 128 µg/mL | > 128 µg/mL | 32 µg/mL (≈ 108 µM) | 64 µg/mL (≈ 217 µM)
13 | OC(Cn1cncn1)(Cn1cncn1)c1ccc(F)cc1F [FLUCONAZOLE] | – | – | – | 1 µg/mL (≈ 3.27 µM) | – | –
14 | C[C@H]1COc2c(N3CCN(C)CC3)c(F)cc3c(=O)c(C(=O)O)cn1c23.C[C@H]1COc2c(N3CCN(C)CC3)c(F)cc3c(=O)c(C(=O)O)cn1c23.O [LEVOFLOXACIN] | 0.25 µg/mL | 0.25 µg/mL | 0.5 µg/mL | – | 0.5 µg/mL | 1 µg/mL
